Experimental findings from ChEMBL document CHEMBL1131493, “Inhibitors of farnesyl protein transferase. 4-Amido, 4-carbamoyl, and 4-carboxamido derivatives of 1-(8-chloro-6,11-dihydro-5H-benzo[5,6]- cyclohepta[1,2-b]pyridin-11-yl)piperazine and 1-(3-bromo-8-chloro-6,11- dihydro-5H-benzo[5,6]cyclohepta[1,2-b]pyridin-11-yl)piperazine” (J Med Chem, 1998) are described below.

Data set [1] in a line: In vivo antitumor efficacy in nude mice by injecting a dose of 25 mg/kg, as HCl salt in saline solution, iv and the total drug exposure was determined. (0-24hr). The format is ADME, organism-based. Set-up: time < 24 hr, dose 25 mg/kg, route intravenous. The settings on record: mouse.
The nature of data set [2]: In vivo antitumor efficacy in cynomolgus monkeys by injecting a dose of 10 mg/kg, as HCl salt in saline solution, perorally and the total drug exposure was determined (0-8 hr). The format is ADME, organism-based, Macaca fascicularis. Further details: time < 8 hr, dose 10 mg/kg, route oral. As to conditions: cynomolgus monkey, po. In a few lines: (§1)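 Serum pharmacokinetics in nude mice or cynomolgus monkeys after oral (po) or iv dosing. Compounds were given as hydrochloride salts in 20% HPβCD unless otherwise noted. Other formulations were the hydrochloride salt in saline, the micronized free base in 20% HPβCD or corn oil (po) with saline for iv, or the hydrochloride salt in 0.4% methyl cellulose (po).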

Data set [3] is described as follows: Oral bioavailability in nude mice. The format is ADME, organism-based. The settings on record: mouse, in vivo, read-out: Bioavailabiility.
Data set [4] is described as follows: (§2) Maximal plasma concentration in nude mice after 25 mg/kg oral dose. The settings on record: mouse. Set-up: dose 25 mg/kg, route oral. It is filed as ADME, organism-based.
Data set [5] can be described thus: In vivo antitumor efficacy in nude mice by injecting a dose of 25 mg/kg, micronized free base in 20% HPbetaCD, iv and the total drug exposure was determined. (0-24hr). The settings on record: mouse. Further details: time < 24 hr, dose 25 mg/kg, route intravenous. The format is ADME, organism-based.
The nature of data set [6]: In vivo antitumor efficacy in nude mice by injecting a dose of 25 mg/kg, as HCl salt in saline solution, iv and the serum half-life was determined. The format is ADME, organism-based. Further details: dose 25 mg/kg, route intravenous. As to conditions: mouse.
A short description of data set [7]: In vivo antitumor efficacy in cynomolgus monkeys by injecting a dose of 5 mg/kg, as HCl salt in saline solution, perorally and the total drug exposure was determined (0-8 hr). The format is ADME, organism-based, Macaca fascicularis. Further details: time < 8 hr, dose 5 mg/kg, route oral. As to conditions: cynomolgus monkey, po. The essentials: (§3)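 Cynomolgus monkeys; hydrochloride salt in saline iv, or compound given po (as hydrochloride, as micronized free base in corn oil, or as hydrochloride in 0.4% methyl cellulose, depending on compound).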

Data set [8] can be described thus: In vivo antitumor efficacy in cynomolgus monkeys by injecting a dose of 10 mg/kg, as HCl salt in saline solution, perorally and the maximum drug concentration was determined. The format is ADME, organism-based, Macaca fascicularis. Set-up: dose 10 mg/kg, route oral. The settings on record: cynomolgus monkey, po. The essentials: as §3
A short description of data set [9]: In vivo antitumor efficacy in cynomolgus monkeys by injecting a dose of 5 mg/kg, as HCl salt in saline solution, perorally and the maximum drug concentration was determined. The format is ADME, organism-based, Macaca fascicularis. Further details: dose 5 mg/kg, route oral. As to conditions: cynomolgus monkey, po. In a few lines: as §3
The nature of data set [10]: In vivo antitumor efficacy in cynomolgus monkeys by injecting a dose of 5 mg/kg, as HCl salt in saline solution, iv and the serum half-life was determined. The format is ADME, organism-based, Macaca fascicularis. Further details: dose 5 mg/kg, route intravenous. The settings on record: cynomolgus monkey. In a few lines:
as §3

Data set [11] in a line: In vivo antitumor efficacy in nude mice by injecting a dose of 25 mg/kg, micronized free base in 20% HPbetaCD, iv and the serum half-life was determined. It is filed as ADME, organism-based. Set-up: dose 25 mg/kg, route intravenous. As to conditions: mouse.
Data set [12] is described as follows: In vivo antitumor efficacy in nude mice by injecting a dose of 25 mg/kg, micronized free base in 20% HPbetaCD, perorally and the total drug exposure was determined (0-24hr). The format is ADME, organism-based. Further details: time < 24 hr, dose 25 mg/kg, route oral. As to conditions: mouse, po.
In data set [13] the target is geranylgeranyltransferase type-I (Rattus norvegicus, UniProt P53610+Q04631). Kind of data set: Inhibition of rat Geranylgeranyl transferase (GGPT). It is filed as protein-complex assay.
Data set [14] in a line: Oral bioavailability in mouse (nude) (dose 25 mg/kg i.v.). The settings on record: in vivo. The format is ADME, organism-based.
Data set [15] in a line: In vivo antitumor efficacy in nude mice by injecting a dose of 25 mg/kg, as HCl salt in saline solution, perorally and the total drug exposure was determined (0-24hr). It is filed as ADME, organism-based. Further details: time < 24 hr, dose 25 mg/kg, route oral. As to conditions: mouse, po.
Data set [16] can be described thus: In vivo antitumor efficacy in cynomolgus monkeys by injecting a dose of 5 mg/kg, as HCl salt in saline solution, intravenously and the total drug exposure was determined (0-8 hr). Further details: time < 8 hr, dose 5 mg/kg, route intravenous. The format is ADME, organism-based, Macaca fascicularis. The settings on record: cynomolgus monkey, iv. In a few lines: as §3

Data set [17] deals with Cynomolgus monkey. Kind of data set: In vivo antitumor efficacy in cynomolgus monkeys by injecting a dose of 10 mg/kg, as HCl salt in saline solution, perorally and the duration of action was reported. It is filed as ADME, organism-based, Macaca fascicularis. Further details: dose 10 mg/kg, route oral. The settings on record: po. In a few lines:
as §3

For data set [18], the system named is Mus musculus. Kind of data set: In vivo antitumor efficacy in nude mice by injecting a dose of 25 mg/kg, as HCl salt in saline solution, perorally and the duration of action was reported. The format is ADME, organism-based. Further details: dose 25 mg/kg, route oral. As to conditions: po.
Data set [19] can be described thus: as §2. It is filed as ADME, organism-based. The settings on record: mouse. Set-up: dose 25 mg/kg, route oral. This is another data set of the same source.
Data set [20] in a line: Bioavailability in cynomolgus monkey (dose 5 mg/kg i.v.). The format is ADME, organism-based, Macaca fascicularis. As to conditions: in vivo, iv. In a few lines: as §1
Data set [21] is described as follows: In vivo antitumor efficacy expressed as maximum plasma concentration after a peroral dose of 10 mg/kg in cynomolgus monkeys. It is filed as ADME, organism-based, Macaca fascicularis. Further details: dose 10 mg/kg, route oral. As to conditions: cynomolgus monkey, po. In a few lines:
as §1

A short description of data set [22]: In vivo antitumor efficacy in nude mice by injecting a dose of 25 mg/kg iv and serum half-life was determined. The settings on record: mouse. Further details: dose 25 mg/kg, route intravenous. The format is ADME, organism-based. In a few lines:
as §1

Data set [23] can be described thus: as §2. It is filed as ADME, organism-based. Set-up: dose 25 mg/kg, route oral. As to conditions: mouse. The essentials: as §1
The source holds these as a separate data set.

In data set [24] the test system is Mus musculus. As to the kind of experiment: (§4) In vivo antitumor efficacy in nude mice 0-24 hr after peroral dose of 25 mg/kg expressed as Area under the curve. It is filed as ADME, organism-based. As to conditions: po, 24 h. Further details: time < 24 hr, dose 25 mg/kg, route oral. The essentials: as §1
The nature of data set [25]: as §4. It is filed as ADME, organism-based. The settings on record: nude, mouse, po. Further details: time < 24 hr, dose 25 mg/kg, route oral. In a few lines: as §1
Data set [26] is described as follows: Oral bioavailability in mouse (nude) (dose of 25 mg/kg). The format is ADME, organism-based. The settings on record: in vivo. In a few lines:
as §1

Data set [27] has as its system Cynomolgus monkey. Kind of data set: In vivo antitumor efficacy after peroral dose of 25 mg/kg in cynomolgus monkeys expressed as duration for which compound was present above IC50. The settings on record: po. It is filed as ADME, organism-based, Macaca fascicularis. Set-up: dose 25 mg/kg, route oral. The essentials: as §1
Data set [28] relates to Mus musculus. As to the kind of experiment: In vivo antitumor efficacy after peroral dose of 25 mg/kg in mice expressed as duration for which compound was present above IC50. It is filed as ADME, organism-based. Further details: dose 25 mg/kg, route oral. The settings on record: po. The essentials: as §1
Data set [29] can be described thus: In vivo antitumor efficacy in cynomolgus monkeys 0-8 hours after peroral dose of 25 mg/kg expressed as Area under the curve. The format is ADME, organism-based, Macaca fascicularis. Further details: time < 8 hr, dose 25 mg/kg, route oral. As to conditions: cynomolgus monkey, po. The essentials:
as §1

The AUC is the area under the concentration-time curve, a measure of exposure. In general, Cmax refers to the highest concentration seen after dosing. By half-life is commonly meant how long it takes for the measured level to halve. Broadly, the IC50 is the concentration that inhibits the measured activity by half. Consider `NC(=O)N1CCC(CC(=O)N2CCN(C3c4ccc(Cl)cc4CCc4cc(Br)cnc43)CC2)CC1` (stereo not given), for which the AUC at 24 h in data set [1] worked out at 33900 ng·h/mL; in data set [5], 57200 ng·h/mL; in data set [12] it was 55200 ng·h/mL; in data set [15], 70800 ng·h/mL. The AUC at 8 h amounted to 12700 ng·h/mL in data set [2], 4270 ng·h/mL in data set [7] and 12300 ng·h/mL in data set [16]. The figures for the bioavailability in [3], in data set [14] and in [20] were 96.6%, 100% and 35%, respectively. In addition, the Cmax in data set [4] is 71.1 µM; in data set [8], 2 µM; in data set [9] it was 0.5 µM; in data set [19] it was 38.8 µM. Further, the half-life was 1.2 h in data set [6], 2.4 h in data set [10] and 1.5 h in data set [11]. In data set [13], the IC50 is above 35 µM. For the same compound, the “Time above IC50” value in [17] came out at 24 h; in data set [18] it was 8 h.

Regarding `O=C(Cc1cc[n+]([O-])cc1)N1CCN([C@H]2c3ccc(Cl)cc3CCc3cc(Br)cnc32)CC1`, the Cmax stood at 8 µM in [21] and 24.6 µM in data set [23]. The compound also had a half-life in data set [22] of 1.9 h. Further, the AUC in data set [24] was determined as 35300 ng·h/mL. For the same compound, the AUC at 24 h in data set [25] came to 26100 ng·h/mL. Besides, the bioavailability in data set [26] came out at 100%. The “Time above IC50” value turned out to be 24 h in data set [27] and 7 h in data set [28]. This compound also returned an AUC at 8 h in [29] of 58100 ng·h/mL. The compound also had an IC50 in [13] above 76 µM.
